Results on 6 molecules are retold here after ChEMBL document CHEMBL4715858, “10-N-heterocylic aryl-isoxazole-amides (AIMs) have robust anti-tumor activity against breast and brain cancer cell lines and useful fluorescence properties” (Bioorg Med Chem, 2020).

The subject of data set [1] is SNB-19. The data set can be described thus: Anticancer activity against human SNB-19 cells assessed as cell growth inhibition measured after 3 to 5 days by MTT assay. Format: functional, cell-based. In outline:
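MTT colorimetric growth-inhibition assay in SNB-19 glioblastoma cells. IC50 obtained by fitting a logistic model to the dose-response data, as the concentration giving 50% growth inhibition relative to the DMSO control.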
On the technique in general: Tetrazolium assays rely on reduction of a dye to a coloured formazan, in cell work by metabolically active cells.

Data set [2] relates to MDA-MB-468. The data set can be described thus: Anticancer activity against human MDA-MB-468 cells assessed as cell growth inhibition measured after 3 to 5 days by MTT assay. Format: functional, cell-based.
For data set [3], the system named is C6. The data set can be described thus: Anticancer activity against rat C6 cells assessed as cell growth inhibition measured after 3 to 5 days by MTT assay. Format: functional, cell-based.
Data set [4] has as its system Quadruplex DNA. In words: Stabilization of c-myc Pu22 G4 quadruplex oligonucleotide (unknown origin) assessed as anisotropic shift at 2 equivalents of compound by NMR spectroscopy. Format: nucleic-acid assay. Summed up:
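1H NMR titration of the c-myc Pu22 oligomer, following the G-tetrad imino hydrogen-bonding region (10.95–11.6 ppm) for anisotropic shifts.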

Data set [5] can be described thus: Drug uptake in human SNB-19 cells assessed as punctate localization at 500 nM incubated for 10 mins followed by compound washout twice by HCS NuclearMask staining based confocal laser scanning microscopy. The following applies: snb-19, 10 min, 0.5 µM. The class given is ADME, cell-based. Summed up: (§1)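 Cells plated at 20,000 cells/well and left to adhere overnight. Treatment medium was made from 5 mM DMSO stocks diluted in growth medium and applied for 10 min at growth conditions. Cells were then washed twice with PBS and fixed in 4% PFA for 10 min on ice. Imaged immediately by confocal microscopy, 60x oil objective, excitation 405 nm, emission 422 nm, with HCS NuclearMask counterstain.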

Data set [6] concerns SNB-19. The data set can be described thus: Induction of apoptosis in human SNB-19 cells assessed as membrane blebbing at 500 nM incubated for 10 mins followed by compound washout twice by HCS NuclearMask staining based confocal laser scanning microscopy. Format: functional, cell-based. Summed up: as §1
For data set [7], the system named is SNB-19. The data set can be described thus: Induction of apoptosis in human SNB-19 cells assessed as organized cell death at 500 nM incubated for 10 mins followed by compound washout twice by HCS NuclearMask staining based confocal laser scanning microscopy. The class given is functional. In outline:
as §1

Data set [8] is described as follows: Drug uptake in cytoplasm of human SNB-19 cells at 500 nM incubated for 10 mins followed by compound washout twice by HCS NuclearMask staining based confocal laser scanning microscopy. The conditions noted are these: snb-19, 10 min, 0.5 µM. The class given is ADME, subcellular. In outline:
as §1

The nature of data set [9]: Drug uptake in nucleus of human SNB-19 cells at 500 nM incubated for 10 mins followed by compound washout twice by HCS NuclearMask staining based confocal laser scanning microscopy. Format: ADME, subcellular. The following applies: snb-19, 10 min, 0.5 µM. In outline:
as §1

Data set [10] relates to Quadruplex DNA. In words: Stabilization of c-myc Pu22 G4 quadruplex oligonucleotide (unknown origin) at 2 equivalents of compound by circular dichroism spectral analysis. Format: nucleic-acid assay. Summed up: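 Pu22 at 5 µM strand in 1 mM potassium phosphate pH 6, alone or with 2 equivalents compound, annealed at 90 °C for 10 min and then cooled to 4 °C overnight. CD spectra recorded 200–400 nm at 5 °C, 1 nm bandwidth, 0.2 nm step, 0.5 s per point.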

For data set [11], the system named is Quadruplex DNA. The data set can be described thus: Stabilization of c-myc Pu22 G4 quadruplex oligonucleotide (unknown origin) assessed as melting temperature at 2 equivalents of compound by thermal melting curve based analysis (reference value: 58.4 degC). Format: nucleic-acid assay. Summed up:
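Annealed at 90 °C for 10 min, then cooled gradually to 4 °C overnight. CD melting monitored at 265 nm from 20–90 °C at 1 °C/min in 0.5 °C steps. Tm from a six-parameter logistic fit.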

Active and inactive are the calls of the source. The calls are words filed in the database; no cut-off is given here.

As a reminder, the IC50 is the point on the concentration scale where inhibition reaches its midpoint. For `Cc1onc(-c2c3ccccc3c(-c3cccnc3)c3ccccc23)c1C(=O)Nc1cc(C(=O)N(CCCN(C)C)CCCN(C)C)n(C)c1`, the IC50 in data set [1] is 7.76 µM; in data set [2], 1.29 µM; in data set [3], > 25 µM.
For `Cc1onc(-c2c3ccccc3c(-c3ccccn3)c3ccccc23)c1C(=O)Nc1cc(C(=O)N(CCCN(C)C)CCCN(C)C)n(C)c1`, in that order: > 25 µM, 6.34 µM and > 25 µM.
For `Cc1onc(-c2c3ccccc3c(-c3ccncc3)c3ccccc23)c1C(=O)Nc1cc(C(=O)N(CCCN(C)C)CCCN(C)C)n(C)c1`, in that order: 7.08 µM, 3.1 µM and 16.9 µM.
In the case of `CCOC(=O)c1c(-c2c3ccccc3c(-c3ccccc3)c3ccccc23)noc1C`, in [4], the result was Active.
`Cc1onc(-c2c3ccccc3c(-c3cccc4cccnc34)c3ccccc23)c1C(=O)Nc1cc(C(=O)N(CCCN(C)C)CCCN(C)C)n(C)c1`: the IC50 is 2.03 µM in [1], 1.17 µM in [2] and 6.71 µM in data set [3]. Besides, the values for the Drug uptake result in data set [5], in [8] and in data set [9] were “Active”, “Active” and “Not Active”, respectively. In addition, the result in data set [6], in data set [7], in [10] and in data set [4] was Active. The Tm in data set [11] was 61.7 °C.
Turning to `Cc1onc(-c2c3ccccc3c(-c3ccccc3)c3ccccc23)c1C(=O)Nc1cc(C(=O)N(CCCN(C)C)CCCN(C)C)n(C)c1`, the result in [4] was Active.
